# “Also recorded” adds a separate entry of the source. Where two headings read alike, the source gives them in different places.
# Legend:
# [1] = test system: platelet function; format: in vivo, human; conditions: 15 minutes post dose
# Method in brief: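 Patients with STEMI were given one subcutaneous upper-arm injection before pPCI at 0.075, 0.090 or 0.110 mg/kg. Whole blood in 3.2% citrate was sampled pre-dose and at 15, 30, 45, 60, 90, 120 and 180 min, plus 240 min for cohorts 2–3. It was read on the VerifyNow P2Y12 iso-TRAP channel (3-4 μM iso-TRAP) as percent inhibition.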
# [2] = test system: platelet function; assay: VerifyNow Base channel; format: in vivo, human; conditions: for Base channel inhibition of platelet function, mean (min-max): 15 minutes post dose
# Method in brief: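 STEMI patients received a single subcutaneous dose in the upper arm before pPCI (0.075, 0.090 or 0.110 mg/kg cohorts). Citrated (3.2%) whole blood was drawn pre-dose and at 15–180 min, plus 240 min for cohorts 2–3. It was tested in the VerifyNow P2Y12 cartridge Base channel (20 μM iso-TRAP plus PAR-4 activator) as percent inhibition. Time to 50% return of platelet function was also derived.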
# [3] = Whole blood pharmacokinetics of RUC-4 in STEMI patients; format: in vivo, human; conditions: for maximum blood concentration (Cmax), mean±SD / tmax, median [min-max]: whole blood
# [4] = Safety and tolerability; format: in vivo, human
# [5] = format: in vivo, human
# Method in brief: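 STEMI patients in three cohorts received one weight-adjusted subcutaneous injection in the outer upper arm before pPCI, at 0.075, 0.090 or 0.110 mg/kg. Platelet counts were taken pre-dose and at 1, 24 and 72 h post dose. Other blood counts and kidney and liver function analytes were also monitored for tolerability.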
# [6] = test system: platelet function; conditions: Phase 1, sc; cited from earlier work
# [7] = Phase 1, healthy subjects and stable CAD patients on aspirin; cited from earlier work
# [8] = test system: platelet aggregation; conditions: cited from earlier work
# [9] = test system: platelet function; conditions: ref Bentur et al (submitted), cited from earlier work
# [10] = test system: platelet function; conditions: cited from earlier work
# [11] = even at peak levels of ticagrelor achieved in vivo, ref Bentur et al (submitted)
smiles,measurement,setting,value
NCC(=O)Nc1cncc(-c2nn3c(=O)cc(N4CCNCC4)nc3s2)c1 [RUC-4],"inhibition of platelet function, iso-TRAP assay, mean (min-max)",[1]; 0.075 mg/kg sc,77.5% [65.7%-90.6%]
same,patients with high-grade (≥77%) inhibition of the VerifyNow iso-TRAP assay,[1]; 0.075 mg/kg sc,3/8
same,"inhibition of platelet function, iso-TRAP assay, mean (min-max)",[1]; 0.090 mg/kg sc,87.5% [73.8%-93.1%]
same,patients with high-grade (≥77%) inhibition of the VerifyNow iso-TRAP assay,[1]; 0.090 mg/kg sc,7/8
same,"inhibition of platelet function, iso-TRAP assay, mean (min-max)",[1]; 0.110 mg/kg sc,91.7% [76.4%-99.3%]
same,patients with high-grade (≥77%) inhibition of the VerifyNow iso-TRAP assay,[1]; 0.110 mg/kg sc,7/8
same,"Base channel inhibition of platelet function, mean (min-max)",[2]; 0.075 mg/kg sc,86.0% (74.2%-97.7%)
same,"Base channel inhibition of platelet function, mean (min-max)",[2]; 0.090 mg/kg sc,92.3% (86.8%-97.1%)
same,"Base channel inhibition of platelet function, mean (min-max)",[2]; 0.110 mg/kg sc,93.0% (81.9%-98.6%)
same,"inhibition of the Base channel assay, on average","[2]; within 15 minutes, sc, all cohorts",more than 90%
same,"time at which maximum whole blood concentrations were reached, mean","[3]; post dose, all cohorts",20 min
same,"maximum blood concentration (Cmax), mean±SD",[3]; 0.075 mg/kg sc,96.7 ± 26.0 ng/mL
same,"tmax, median [min-max]",[3]; 0.075 mg/kg sc,15 [15-16] minutes
same,"maximum blood concentration (Cmax), mean±SD",[3]; 0.090 mg/kg sc,152.4 ± 114.0 ng/mL
same,"tmax, median [min-max]",[3]; 0.090 mg/kg sc,15 [14-45] minutes
same,"maximum blood concentration (Cmax), mean±SD",[3]; 0.110 mg/kg sc,129.8 ± 23.3 ng/mL
same,"tmax, median [min-max]",[3]; 0.110 mg/kg sc,15 [13-45] minutes
same,Number of patients with AEs with fatal outcome/death,[4]; 0.075 mg/kg sc,0 (0%) n/N (%)
same,Number of patients with AEs with fatal outcome/death,[4]; 0.090 mg/kg sc,0 (0%) n/N (%)
same,Number of patients with AEs with fatal outcome/death,[4]; 0.110 mg/kg sc,0 (0%) n/N (%)
same,AEs of special interest: Injection site bruising,"[4]; Total, all doses",11 (41%) n/N (%)
same,AEs of special interest: Injection site reaction,"[4]; Total, all doses",1 (4%) n/N (%)
same,AEs of special interest: Mild access-site bleeding,"[4]; Total, all doses",6 (22%) n/N (%)
same,AEs of special interest: Severe access-site bleeding,"[4]; Total, all doses",2 n/N (%)
same,Bleeding according to BARC classification: 1,"[4]; Total, all doses",13 n/N (%)
same,Number of patients with AEs with fatal outcome/death,"[4]; Total, all doses",0 (0%) n/N (%)
same,"most common AEs (injection site bruising, access-site haematoma or bruising) rated as grade 1","[4]; safety cohort, all doses",11/16
same,bruising at the RUC-4 injection site,"[4]; safety cohort, all doses, n=27",41%
same,vascular access-site haematoma or bruising,"[4]; safety cohort, all doses, n=27",30%
same,"Haemoglobin (mean, SD)","[5]; 24 hours post dose, Cohort 1 (0.075 mg/kg), pre-dose 14.04 (0.95)",13.82 (2.15) g/dL
same,"Platelet count (mean, SD)","[5]; 24 hours post dose, Cohort 1 (0.075 mg/kg), pre-dose 226.38 (44.59)",211.13 (36.22) 109/L
same,"Haemoglobin (mean, SD)","[5]; 24 hours post dose, Cohort 2 (0.090 mg/kg), pre-dose 13.68 (1.17)",13.93 (1.46) g/dL
same,"Platelet count (mean, SD)","[5]; 24 hours post dose, Cohort 2 (0.090 mg/kg), pre-dose 294.44 (74.60)",273.00 (71.72) 109/L
same,"Haemoglobin (mean, SD)","[5]; 24 hours post dose, Cohort 3 (0.110 mg/kg), pre-dose 14.31 (1.31)",13.29 (2.11) g/dL
same,"Platelet count (mean, SD)","[5]; 24 hours post dose, Cohort 3 (0.110 mg/kg), pre-dose 283.44 (60.85)",238.13 (46.07) 109/L
same,"Haemoglobin (mean, SD)","[5]; 72 hours post dose /discharge, Cohort 1 (0.075 mg/kg), pre-dose 14.04 (0.95)",14.10 (2.13) g/dL
same,"Platelet count (mean, SD)","[5]; 72 hours post dose /discharge, Cohort 1 (0.075 mg/kg), pre-dose 226.38 (44.59)",214.88 (49.28) 109/L
same,"Haemoglobin (mean, SD)","[5]; 72 hours post dose /discharge, Cohort 2 (0.090 mg/kg), pre-dose 13.68 (1.17)",13.96 (1.14) g/dL
same,"Platelet count (mean, SD)","[5]; 72 hours post dose /discharge, Cohort 2 (0.090 mg/kg), pre-dose 294.44 (74.60)",281.67 (79.81) 109/L
same,"Haemoglobin (mean, SD)","[5]; 72 hours post dose /discharge, Cohort 3 (0.110 mg/kg), pre-dose 14.31 (1.31)",13.75 (2.24) g/dL
same,"Platelet count (mean, SD)","[5]; 72 hours post dose /discharge, Cohort 3 (0.110 mg/kg), pre-dose 283.44 (60.85)",229.00 (47.76) 109/L
same,"changes in blood counts, or in kidney or liver function analytes",[5]; all cohorts,no clinically meaningful changes
same,thrombocytopaenia,"[5]; first 72 hours post dose, all patients",No thrombocytopaenia; also recorded: None of the patients included in the study developed thrombocytopaenia; also recorded: did not produce thrombocytopaenia
same,return of platelet function,[6],within two hours
same,"time to high-grade inhibition of platelet function (LTA, 20 μM ADP)",[6],≤ 15 min
same,dose up to which RUC-4 was well tolerated,[7],up to 0.075 mg/kg
"CCCCOC(=O)N1CCN(C(=O)[C@H](CP(=O)(O)O)NC(=O)c2cc(N3CC[C@H](OC)C3)nc(-c3ccccc3)n2)CC1 [Selatogrel, selatogrel]",effect on the VerifyNow P2Y12 assay,"[8]; single sc dose prior to PCI, patients with MI",inhibited
same,duration of effects,[8]; single sc dose,at least eight hours
CCCSc1nc(N[C@@H]2C[C@H]2c2ccc(F)c(F)c2)c2nnn([C@@H]3C[C@H](OCCO)[C@@H](O)[C@H]3O)c2n1 [ticagrelor],inhibition of the iso-TRAP assay,[9]; at peak levels of ticagrelor achieved in vivo,about 20%
same,effect on the Base channel assay,[10]; [11],not affected
CC(=O)Oc1ccccc1C(=O)O [aspirin],effect on the iso-TRAP assay,[9]; Supplementary Appendix 2,not affected
same,effect on the Base channel assay,[10]; [11],not affected
CC(=O)Oc1cc2c(s1)CCN(C(C(=O)C1CC1)c1ccccc1F)C2 (centres unmarked) [prasugrel],effect on the Base channel assay,[10]; doses that cause near-complete inhibition of the P2Y12 assay,do not inhibit

# Source: article PMC9464482 (EuroIntervention : journal of EuroPCR in collaboration with …, 2021)
